Source: ChEMBL document CHEMBL3616459, “Antimicrobial peptides with potential for biofilm eradication: synthesis and structure activity relationship studies of battacin peptides” (J Med Chem, 2015)
≈ marks a conversion by molar mass, not a printed value. Calls of active or inactive are those of the source. The rule behind the calls is not given here. Non-standard residues stand in square brackets, D forms with d. Residues, ends and D or L forms follow the SMILES beside them. ξ: configuration not given here. *: point of attachment. Hexanoyl(4ξ-Me) = CCC(C)CCC(=O)*; dDab = NCC[C@@H](N)C(=O)O; Dab = NCC[C@H](N)C(=O)O

Columns and labels:
[1] = tested on: Erwinia amylovora; experiment: Bactericidal activity against Erwinia amylovora 1501 by time-kill assay; format: functional, organism-based
Outline: (§1)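 Time-kill assay. Overnight culture diluted in LB to mid-log phase, 10^5–10^8 CFU/mL; 100 μL added to 10 mL peptide in LB at 1×, 2×, 4× and 20× MIC. Incubated with shaking at 100 rpm, at 28 °C (Ea1501, Psa) or 37 °C (E. coli, P. aeruginosa, S. aureus). Samples at 0, 0.5, 1, 3, 6, 9 and 24 h serially diluted in 0.9% saline and plated; colonies counted after 24 h. Run in duplicate. Bactericidal means ≥2-log10 CFU/mL drop versus the no-antibiotic control.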

[2] = tested on: Staphylococcus aureus; experiment: Antimicrobial activity against Staphylococcus aureus assessed as complete cell lysis at 2 times MIC […]; format: functional, organism-based
[3] = tested on: Escherichia coli; experiment: Bactericidal activity against Escherichia coli assessed as reduction in bacterial count at 20 times MIC up to 3 hrs by time-kill assay relative to control; format: functional; outline: as §1
[4] = tested on: Staphylococcus aureus; experiment: Antimicrobial activity against Staphylococcus aureus after 24 hrs by spectrophotometry; format: functional
Outline: (§2)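 Broth microdilution in Luria broth. Overnight culture from a single colony, grown at 28 °C (Ea1501, Psa) or 37 °C (E. coli, S. aureus), adjusted to OD600 0.6. Peptide dissolved in LB with 0.5% acetic acid as a dilution series; 50 μL peptide plus 50 μL culture per well, triplicates.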

[5] = tested on: Pseudomonas syringae; experiment: Bactericidal activity against Pseudomonas syringae pv. actinidiae 16027 at 20 times MIC up to 1 hr by time-kill assay; format: functional, organism-based; outline: as §1
[6] = tested on: Pseudomonas aeruginosa; experiment: Bactericidal activity against Pseudomonas aeruginosa at 20 times MIC after 9 hrs by time-kill assay relative to control; format: functional, organism-based; outline: as §1
[7] = tested on: Staphylococcus aureus; experiment: Antimicrobial activity against Staphylococcus aureus assessed as perturbed cell membrane at 2 times MIC measured after 24 hrs by scanning electron microscopy; format: functional, organism-based
Outline: (§3)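 Bacteria grown to OD600 0.3 in LB on glass slides for 24 h, then washed with 10 mM sodium phosphate pH 7.4. Treated 20 min with peptide in LB at twice the upper limit of its MIC, washed, and fixed in 4% glutaraldehyde 1 h. Dehydrated through graded ethanol, dried at 60 °C, platinum coated, and imaged by SEM at 10 kV.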

[8] = tested on: Pseudomonas aeruginosa; experiment: Antimicrobial activity against Pseudomonas aeruginosa preformed biofilms at 10 to 50 uM after 48 hrs; format: functional, organism-based
Outline: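 Biofilms preformed 48 h without peptide, then washed. Peptide at 10, 50 or 100 μM in LB added and incubated a further 24 h at 37 °C. Live/dead BacLight staining on coverslips, then fluorescence microscopy at 1000×.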

[9] = Hemolytic activity in mouse erythrocytes at 100 uM to 1 mM after 1 hr by spectrophotometry; format: ADME, cell-based, Erythrocyte; settings: read-out: Activity
Outline: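 100 μL peptide (1 μM–1 mM in Tris buffer) plus 100 μL cells, incubated 1 h at 37 °C, triplicates. After centrifugation, supernatant A540 read. Percent hemolysis calculated relative to buffer (0%) and 0.1% Triton X-100 (100%) controls.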

[10] = tested on: Pseudomonas syringae; experiment: Inhibition of Pseudomonas syringae pv. actinidiae 16027 biofilm formation at 5 uM after 48 hrs; format: functional
Outline: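 Psa16027 overnight culture (OD600 0.3) grown at 28 °C in LB. 50 μL peptide in LB (1–100 μM) plus 50 μL diluted culture, triplicates, incubated 48 h at 28 °C at 50 rpm. Wells stained with 1% crystal violet for 5 min and washed; stain solubilized in 96% ethanol and A560 read as biofilm mass. For imaging, 12-well plates were used and stained biofilms viewed at 400×.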

[11] = tested on: Escherichia coli; experiment: Bactericidal activity against Escherichia coli assessed as reduction in bacterial count at 2 to 4 times MIC up to 9 hrs by time-kill assay relative to control; format: functional; outline: as §1
[12] = Antimicrobial activity against Pseudomonas syringae pv. actinidiae 16027 after 24 hrs by spectrophotometry; format: functional; settings: Pseudomonas syringae, 16027, 24 h; outline: as §2
[13] = tested on: Pseudomonas aeruginosa; experiment: Antimicrobial activity against Pseudomonas aeruginosa assessed as complete cell lysis at 2 times MIC […]; format: functional, organism-based
[14] = tested on: Staphylococcus aureus; experiment: Ratio of gentamycin MIC to compound MIC for Staphylococcus aureus after 24 hrs by spectrophotometry; format: functional
[15] = tested on: Escherichia coli; experiment: Bactericidal activity against Escherichia coli by time-kill assay; format: functional, organism-based; outline: as §1
[16] = tested on: Escherichia coli; experiment: Antimicrobial activity against Escherichia coli assessed as complete cell lysis at 2 times MIC measured after 24 hrs by scanning electron microscopy; format: functional, organism-based; outline: as §3
[17] = tested on: Pseudomonas aeruginosa; experiment: Bactericidal activity against Pseudomonas aeruginosa at 20 times MIC after 24 hrs by time-kill assay relative to control; format: functional, organism-based; outline: as §1
[18] = tested on: Erwinia amylovora; experiment: Bactericidal activity against Erwinia amylovora 1501 at 2 to 20 times MIC after 9 hrs by time-kill assay; format: functional, organism-based; outline: as §1
[19] = tested on: Staphylococcus aureus; experiment: Bactericidal activity against Staphylococcus aureus at 4 to 20 times MIC after 24 hrs by time-kill assay; format: functional, organism-based; outline: as §1
[20] = tested on: Staphylococcus aureus; experiment: Bactericidal activity against Staphylococcus aureus by time-kill assay; format: functional, organism-based; outline: as §1
[21] = tested on: Erwinia amylovora; experiment: Bactericidal activity against Erwinia amylovora 1501 at 2 to 20 times MIC up to 6 hrs by time-kill assay; format: functional, organism-based; outline: as §1
[22] = tested on: Pseudomonas syringae; experiment: Bactericidal activity against Pseudomonas syringae pv. actinidiae 16027 at 1 to 2 times MIC after 9 hrs by time-kill assay; format: functional, organism-based; outline: as §1
[23] = tested on: Staphylococcus aureus; experiment: Bactericidal activity against Staphylococcus aureus at 1 to 2 times MIC after 24 hrs by time-kill assay; format: functional, organism-based; outline: as §1
[24] = tested on: Pseudomonas aeruginosa; experiment: Antimicrobial activity against Pseudomonas aeruginosa after 24 hrs by spectrophotometry; format: functional
[25] = tested on: Pseudomonas syringae; experiment: Bactericidal activity against Pseudomonas syringae pv. actinidiae 16027 at 1 to 20 times MIC after 24 hrs by time-kill assay; format: functional, organism-based; outline: as §1
[26] = tested on: Pseudomonas aeruginosa; experiment: Bactericidal activity against Pseudomonas aeruginosa assessed as reduction in bacterial count at 2 to 4 times MIC after 24 hrs by time-kill assay relative to control; format: functional; outline: as §1
[27] = tested on: Staphylococcus aureus; experiment: Antimicrobial activity against Staphylococcus aureus preformed biofilms at 10 to 25 uM after 48 hrs; format: functional, organism-based
[28] = tested on: Pseudomonas syringae pv. actinidiae; experiment: Antimicrobial activity against Pseudomonas syringae pv. actinidiae 16027 preformed biofilms after 48 hrs by crystal violet staining-based microscopy; format: functional
Outline: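 Psa16027 biofilms formed 48 h without peptide, then washed. 100 μL of peptide (1, 5 or 50 μM) in LB, or LB alone, added and incubated a further 24 h at 28 °C. Crystal violet staining followed, with A560 estimation of biofilm mass and microscopy.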

[29] = tested on: Erwinia amylovora; experiment: Bactericidal activity against Erwinia amylovora 1501 at MIC […] by time-kill assay; format: functional, organism-based
[30] = tested on: Pseudomonas syringae; experiment: Bactericidal activity against Pseudomonas syringae pv. actinidiae 16027 at 4 times MIC up to 6 hrs by time-kill assay; format: functional, organism-based; outline: as §1
[31] = tested on: Staphylococcus aureus; experiment: Bactericidal activity against Staphylococcus aureus at 1 to 2 times MIC after 6 hrs by time-kill assay; format: functional, organism-based; outline: as §1
[32] = tested on: Escherichia coli; experiment: Antimicrobial activity against Escherichia coli after 24 hrs by spectrophotometry; format: functional; outline: as §2
[33] = tested on: Pseudomonas aeruginosa; experiment: Antimicrobial activity against Pseudomonas aeruginosa assessed as inner membrane permeability at 0.5 to 100 uM measured after 60 min by propidium iodide uptake assay
[34] = tested on: Escherichia coli; experiment: Bactericidal activity against Escherichia coli assessed as reduction in bacterial count at 2 to 4 times MIC after 24 hrs by time-kill assay relative to control; format: functional, organism-based; outline: as §1
[35] = tested on: Pseudomonas aeruginosa; experiment: Bactericidal activity against Pseudomonas aeruginosa by time-kill assay; format: functional, organism-based; outline: as §1

CCC(C)CCC(=O)N[C@H](CCN)C(=O)N[C@@H](CCN)C(=O)N[C@@H](CCN)C(=O)N[C@@H](CC(C)C)C(=O)N[C@H](Cc1ccccc1)C(=O)N[C@@H](CCN)C(=O)N[C@@H](CCN)C(=O)N[C@@H](CC(C)C)C(N)=O (stereo partly drawn) ({Hexanoyl(4ξ-Me)}-[dDab][Dab][Dab]L[dF][Dab][Dab]L-NH2)
Activity [1]: Dose-dependent effect | Activity [2]: Active | Activity [3]: >3 deltalog10CFU/ml | MIC [4]: 1 µM (≈ 1 µg/mL) | Activity [5]: Active | Activity [6]: Active | Activity [7]: Active | Activity [8]: Active | hemolysis at 1 h, 100 µM [9]: 1.79% | inhibition [10]: Active | Activity [11]: >3 deltalog10CFU/ml | MIC [12]: 1 µM (≈ 1 µg/mL) | Activity [13]: Active | Ratio [14]: 2 | Activity [15]: Dose-dependent effect | Activity [16]: Active | Activity [17]: Active | Activity [18]: Active | Activity [19]: Active | Activity [20]: Dose-dependent effect | Activity [21]: Active | Activity [22]: Active | Activity [23]: Active | MIC [24]: 1 µM (≈ 1 µg/mL) | Activity [25]: inactive | Activity [26]: >2 deltalog10CFU/ml | Activity [27]: Active | Activity [28]: Active | Activity [29]: inactive | Activity [30]: Active | Activity [31]: Active | MIC [32]: 2.5 µM (≈ 2.51 µg/mL) | Activity [33]: Active | Activity [34]: inactive | Activity [35]: Dose-dependent effect
